Source: ChEMBL document CHEMBL1125341, “Delta opioid antagonist activity and binding studies of regioisomeric isothiocyanate derivatives of naltrindole: evidence for delta receptor subtypes” (J Med Chem, 1992)

Assays:
Mu-type opioid receptor [1] = target: Mu-type opioid receptor (UniProt P35372); assay: Prewash IC50 ratio obtained by dividing the IC50 of the morphine in presence of the antagonist by the IC50 of the agonist alone in the same tissue preparation against opioid receptor mu in guinea pig ileum; assay type: functional, tissue-based
Sequence of Mu-type opioid receptor (P35372 whole entry): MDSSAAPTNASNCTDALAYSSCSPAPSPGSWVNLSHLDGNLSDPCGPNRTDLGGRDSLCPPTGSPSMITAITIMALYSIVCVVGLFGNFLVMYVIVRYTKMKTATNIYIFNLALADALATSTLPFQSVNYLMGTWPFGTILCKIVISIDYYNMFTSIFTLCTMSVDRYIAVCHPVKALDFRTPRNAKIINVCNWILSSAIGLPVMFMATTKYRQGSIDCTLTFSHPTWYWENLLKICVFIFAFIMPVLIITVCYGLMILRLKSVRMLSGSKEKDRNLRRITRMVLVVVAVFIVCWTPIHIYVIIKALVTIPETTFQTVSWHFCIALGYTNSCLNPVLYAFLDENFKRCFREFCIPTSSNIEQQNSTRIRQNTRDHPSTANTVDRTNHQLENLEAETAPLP
Summary of the method: (§1)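 Guinea pig ileum longitudinal muscle (morphine, ethylketazocine) or mouse vas deferens (DADLE). Tissue was exposed to antagonist at 100 nM, or 1 nM for one isomer, for 30 min before agonist concentration-response. Prewash ratio is agonist IC50 with antagonist over IC50 alone in the same tissue. Where the shift was significant, tissue was washed extensively and IC50 redetermined; postwash ratio is over control IC50. Mean ± SEM.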

Mus musculus [2] = assay: Compound was tested for antagonistic activity of opioid agonist induced antinociception by using morphine as agonist, administered sc in mice; assay type: functional
Summary of the method: (§2)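 Mice received isothiocyanate 10 nmol icv 24 h before testing. Agonist ED50 was then found in the abdominal stretch assay: DPDPE and DSLET given icv, morphine and U50488 given sc. Result is the ED50 ratio, treated over untreated control mice, with significance testing.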

Mus musculus [3] = assay: Compound was tested for antagonistic activity of opioid agonist induced antinociception by using DPDPE as agonist, administered icv in mice; assay type: functional; summary of the method: as §2
[4] = target: Delta-type opioid receptor (Rattus norvegicus) (UniProt P33533); assay: Compound was evaluated for its effect on the [3H]DSLET binding towards Opioid receptor delta 2 at 0.25 nM concentration; activity expressed as Bmax
Sequence of Delta-type opioid receptor (Rattus norvegicus) (P33533 whole entry): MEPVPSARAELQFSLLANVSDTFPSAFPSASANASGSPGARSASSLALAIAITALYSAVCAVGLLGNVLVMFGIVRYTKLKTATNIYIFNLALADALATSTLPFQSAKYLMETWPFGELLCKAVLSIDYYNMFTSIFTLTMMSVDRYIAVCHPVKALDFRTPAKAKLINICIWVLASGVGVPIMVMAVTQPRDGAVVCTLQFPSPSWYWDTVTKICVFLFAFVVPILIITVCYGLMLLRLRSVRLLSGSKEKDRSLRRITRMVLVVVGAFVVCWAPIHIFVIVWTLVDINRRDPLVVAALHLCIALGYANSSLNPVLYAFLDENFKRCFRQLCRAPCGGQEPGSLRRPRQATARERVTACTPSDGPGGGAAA

[5] = target: Delta-type opioid receptor (Rattus norvegicus) (UniProt P33533); assay: Compound was evaluated for its effect towards […] binding to Opioid receptor delta 1 at 0.25 nM concentration activity expressed as Bmax
Mus musculus [6] = species: Mus musculus; assay: compound was evaluated for agonist activity in smooth muscle preparation of mouse vas deferens (MVD) at 1 uM concentration; assay type: functional; conditions: Muscle tissue
Summary of the method: (§3)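 Ligand at 1 µM tested directly on guinea pig ileum longitudinal muscle or mouse vas deferens; percent inhibition of the preparation recorded. Mean ± SEM of 3 experiments.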

[7] = target: T1, Delta-type opioid receptor (Rattus norvegicus, UniProt P33533); assay: Compound was evaluated for its effect towards [3H]DSLET binding to Opioid receptor delta 2 at 0.25 nM concentration
T1 sequence (P33533 whole entry): as above

[8] = target: T1, Delta-type opioid receptor; assay: Compound was evaluated for its effect towards [3H]DPDPE binding to Opioid receptor delta 1 at 0.25 nM concentration expressed as dissociation constant
[9] = Post wash IC50 ratio obtained by dividing the IC50 of the DADLE in presence of the antagonist by the IC50 of the agonist alone in the same tissue preparation against delta receptor in mouse vas deferens; assay type: functional; summary of the method: as §1
[10] = Prewash IC50 ratio obtained by dividing the IC50 of the DADLE in presence of the antagonist by the IC50 of the agonist alone in the same tissue preparation against delta receptor in mouse vas deferens; assay type: functional; summary of the method: as §1
Mus musculus [11] = assay: Compound was tested for antagonistic activity of opioid agonist induced antinociception by using U-50,488H as agonist, administered sc in mice; assay type: functional; summary of the method: as §2
Mu-type opioid receptor [12] = target: Mu-type opioid receptor (UniProt P35372); assay: Post wash IC50 ratio obtained by dividing the IC50 of the morphine in presence of the antagonist by the IC50 of the agonist alone in the same tissue preparation against opioid receptor mu in guinea pig ileum; assay type: functional, tissue-based; summary of the method: as §1
[13] = target: Delta-type opioid receptor (Rattus norvegicus) (UniProt P33533); assay: Compound was evaluated for its effect on the [3H]DSLET binding towards Opioid receptor delta 2 at 4 nM concentration; activity expressed as Bmax
Mus musculus [14] = assay: Compound was tested for antagonistic activity of opioid agonist induced antinociception by using DSLET as agonist, administered icv in mice; assay type: functional; summary of the method: as §2
[15] = target: Kappa-type opioid receptor (UniProt P41145); assay: Prewash IC50 ratio obtained by dividing the IC50 of the ethylketazocine in presence of the antagonist by the IC50 of the agonist alone in the same tissue preparation against opioid receptor kappa in guinea pig ileum; assay type: functional, tissue-based; summary of the method: as §1
Sequence of Kappa-type opioid receptor (P41145 whole entry): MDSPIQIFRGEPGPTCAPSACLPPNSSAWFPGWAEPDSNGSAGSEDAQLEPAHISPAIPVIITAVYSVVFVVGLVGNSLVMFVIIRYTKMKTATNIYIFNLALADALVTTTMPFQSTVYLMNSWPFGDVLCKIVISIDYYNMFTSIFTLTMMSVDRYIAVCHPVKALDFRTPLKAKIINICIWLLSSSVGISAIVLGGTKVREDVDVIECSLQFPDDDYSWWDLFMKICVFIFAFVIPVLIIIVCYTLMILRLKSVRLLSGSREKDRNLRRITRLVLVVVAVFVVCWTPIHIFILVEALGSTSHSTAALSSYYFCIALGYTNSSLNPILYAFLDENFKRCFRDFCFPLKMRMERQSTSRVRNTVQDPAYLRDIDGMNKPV

Cavia porcellus = species: Cavia porcellus; assay: compound was evaluated for agonist activity in smooth muscle preparation of guinea pig ileum (GPI) at 1 uM concentration; assay type: functional; conditions: Muscle tissue; summary of the method: as §3

Structure (SMILES)	Ratio (Mu-type opioid receptor [1])	ED50 ratio (Mus musculus [2])	ED50 ratio (Mus musculus [3])	Bmax (fM (mg of protein)-1) [4]	Bmax (fM (mg of protein)-1) [5]	inhibition at 1 µM (Mus musculus [6]) [%]	Kd [7] [nM]	Kd [8] [nM]	Ratio [9]	Ratio [10]	ED50 ratio (Mus musculus [11])	Ratio (Mu-type opioid receptor [12])	Bmax (fM (mg of protein)-1) [13]	ED50 ratio (Mus musculus [14])	Ratio [15]	inhibition at 1 µM (Cavia porcellus) [%]
Oc1ccc2c3c1OC1c4[nH]c5c(N=C=S)cccc5c4CC4(O)C(C2)N(CC2CC2)CCC314 (stereo unspecified)	15	2	3.7	208	5.6	31.8	15.7	2.3	16.1	7.99	0.8	53	361	3	0.81	5.9
Oc1ccc2c3c1OC1c4[nH]c5ccc(N=C=S)cc5c4CC4(O)C(C2)N(CC2CC2)CCC314 (stereo unspecified)	0.9	1.3	0.6	–	–	18.8	–	–	7.71	6.68	3.2	–	–	52.1	0.93	-2.4
Oc1ccc2c3c1OC1c4[nH]c5cc(N=C=S)ccc5c4CC4(O)C(C2)N(CC2CC2)CCC314 (stereo unspecified)	1.44	1.4	9.2	–	–	0	–	–	185	155	0.9	–	–	6.8	1.04	12.4
Oc1ccc2c3c1OC1c4[nH]c5cccc(N=C=S)c5c4CC4(O)C(C2)N(CC2CC2)CCC314 (stereo unspecified)	0.77	1.2	2.6	–	–	24.4	–	–	3.71	4.59	1.6	–	–	1.6	0.51	1
